Results taken from ChEMBL document CHEMBL5724801, “EUbOPEN Chemogenomics Library - Multiplex” (2024).
Values joined by “and” are separate entries in the source; they are usually repeats but may differ in a detail not shown here. Equal values may be shown once.

Legend:
Fibroblast = test: Multiplex assay against human fibroblast; type: toxicity, cell-based
Method in brief: (§1)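 Cells stained live at seeding with Hoechst33342, BioTracker Green Microtubule Cytoskeleton Dye, MitoTracker Red and Annexin V Alexa Fluor 680 were imaged on a CQ1 microscope at 37°C and 5% CO2 after compound addition. Their classification by CellPathfinder machine-learning gating ran from Hoechst high-intensity objects versus normal cells, to healthy, pyknosed or fragmented nuclei among normal cells, to mitotic or apoptotic among pyknosed cells. Tubulin, mitochondrial-mass and membrane-permeability phenotypes are per cents of healthy-nucleus cells.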

U2OS = test: Multiplex assay against U2OS; type: toxicity, cell-based; settings: human; method in brief: as §1
[1] = 12 h, 1 µM, compound concentration 1 uM
[2] = 12 h, 10 µM, compound concentration 10 uM
[3] = 24 h, 1 µM, compound concentration 1 uM
[4] = 24 h, 10 µM, compound concentration 10 uM
[5] = 48 h, 1 µM, compound concentration 1 uM
[6] = 48 h, 10 µM, compound concentration 10 uM

Structure (SMILES): O=C(O)C(F)(F)F.O=C1NC(=O)/C(=C/c2c[nH]c(=O)c(-c3ccc(N4CCNCC4)nc3)c2)S1
- Population Apoptotic (%) (Fibroblast; [1]): 11.76% and 21.95%
- Population Fragmented Nuclei (%) (Fibroblast; [1]): 12.02% and 8.21%
- Population Healthy Nuclei (%) (Fibroblast; [1]): 60.11% and 70.77%
- Population Hoechst High Intensity Objects (%) (Fibroblast; [1]): 0%
- Population Membrane Permeable-Phenotype (%) (Fibroblast; [1]): 3.64% and 0%
- Population Mitochondria Different-Phenotype (%) (Fibroblast; [1]): 8.18% and 7.25%
- Population Mitotic Cells (%) (Fibroblast; [1]): 88.24% and 78.05%
- Population Normal (%) (Fibroblast; [1]): 100%
- Population Pyknosed Nuclei (%) (Fibroblast; [1]): 27.87% and 21.03%
- Population Tubulin-Different-Phenotype (%) (Fibroblast; [1]): 8.18% and 12.32%
- Total Cell Count (Fibroblast; [1]): 183 and 195
- Population Apoptotic (%) (Fibroblast; [2]): 13.51% and 16.13%
- Population Healthy Nuclei (%) (Fibroblast; [2]): 62.9% and 80.28%
- Population Hoechst High Intensity Objects (%) (Fibroblast; [2]): 0%
- Population Membrane Permeable-Phenotype (%) (Fibroblast; [2]): 5.98% and 3.51%
- Population Mitochondria Different-Phenotype (%) (Fibroblast; [2]): 4.27% and 11.7%
- Population Mitotic Cells (%) (Fibroblast; [2]): 86.49% and 83.87%
- Population Normal (%) (Fibroblast; [2]): 100%
- Population Pyknosed Nuclei (%) (Fibroblast; [2]): 19.89% and 14.55%
- Total Cell Count (Fibroblast; [2]): 186 and 213
- Population Apoptotic (%) (Fibroblast; [3]): 10.42% and 17.86%
- Population Fragmented Nuclei (%) (Fibroblast; [3]): 12.43% and 7.25%
- Population Healthy Nuclei (%) (Fibroblast; [3]): 61.62% and 78.24%
- Population Hoechst High Intensity Objects (%) (Fibroblast; [3]): 0%
- Population Membrane Permeable-Phenotype (%) (Fibroblast; [3]): 4.39% and 3.97%
- Population Mitochondria Different-Phenotype (%) (Fibroblast; [3]): 4.39% and 9.27%
- Population Mitotic Cells (%) (Fibroblast; [3]): 89.58% and 82.14%
- Population Normal (%) (Fibroblast; [3]): 100%
- Population Pyknosed Nuclei (%) (Fibroblast; [3]): 25.95% and 14.51%
- Population Tubulin-Different-Phenotype (%) (Fibroblast; [3]): 10.53% and 16.56%
- Total Cell Count (Fibroblast; [3]): 185 and 193
- Population Apoptotic (%) (Fibroblast; [4]): 24.24% and 20.59%
- Population Fragmented Nuclei (%) (Fibroblast; [4]): 13.83% and 5.22%
- Population Healthy Nuclei (%) (Fibroblast; [4]): 68.62% and 80%
- Population Hoechst High Intensity Objects (%) (Fibroblast; [4]): 0%
- Population Membrane Permeable-Phenotype (%) (Fibroblast; [4]): 3.88% and 1.09%
- Population Mitochondria Different-Phenotype (%) (Fibroblast; [4]): 4.65% and 6.52%
- Population Mitotic Cells (%) (Fibroblast; [4]): 75.76% and 79.41%
- Population Normal (%) (Fibroblast; [4]): 100%
- Population Pyknosed Nuclei (%) (Fibroblast; [4]): 17.55% and 14.78%
- Population Tubulin-Different-Phenotype (%) (Fibroblast; [4]): 10.85% and 20.11%
- Total Cell Count (Fibroblast; [4]): 188 and 230
- Population Apoptotic (%) (Fibroblast; [5]): 26.32% and 27.27%
- Population Fragmented Nuclei (%) (Fibroblast; [5]): 10.5% and 6.53%
- Population Healthy Nuclei (%) (Fibroblast; [5]): 81.51% and 87.94%
- Population Hoechst High Intensity Objects (%) (Fibroblast; [5]): 0%
- Population Membrane Permeable-Phenotype (%) (Fibroblast; [5]): 1.03% and 1.71%
- Population Mitochondria Different-Phenotype (%) (Fibroblast; [5]): 8.76% and 5.71%
- Population Mitotic Cells (%) (Fibroblast; [5]): 73.68% and 72.73%
- Population Normal (%) (Fibroblast; [5]): 100%
- Population Pyknosed Nuclei (%) (Fibroblast; [5]): 7.98% and 5.53%
- Population Tubulin-Different-Phenotype (%) (Fibroblast; [5]): 6.7% and 18.86%
- Total Cell Count (Fibroblast; [5]): 238 and 199
- Population Apoptotic (%) (Fibroblast; [6]): 50% and 55.56%
- Population Fragmented Nuclei (%) (Fibroblast; [6]): 7.94% and 3.6%
- Population Healthy Nuclei (%) (Fibroblast; [6]): 88.89% and 92.34%
- Population Hoechst High Intensity Objects (%) (Fibroblast; [6]): 0%
- Population Membrane Permeable-Phenotype (%) (Fibroblast; [6]): 1.19% and 1.46%
- Population Mitotic Cells (%) (Fibroblast; [6]): 50% and 44.44%
- Population Normal (%) (Fibroblast; [6]): 100%
- Population Pyknosed Nuclei (%) (Fibroblast; [6]): 3.17% and 4.05%
- Total Cell Count (Fibroblast; [6]): 189 and 222
- Population Apoptotic (%) (U2OS; [1]): 42.86% and 38.46%
- Population Fragmented Nuclei (%) (U2OS; [1]): 1.89% and 1.93%
- Population Healthy Nuclei (%) (U2OS; [1]): 92.45% and 85.51%
- Population Hoechst High Intensity Objects (%) (U2OS; [1]): 0%
- Population Membrane Permeable-Phenotype (%) (U2OS; [1]): 0.29% and 4.52%
- Population Mitochondria Different-Phenotype (%) (U2OS; [1]): 0.29% and 6.21%
- Population Mitotic Cells (%) (U2OS; [1]): 57.14% and 61.54%
- Population Normal (%) (U2OS; [1]): 100%
- Population Pyknosed Nuclei (%) (U2OS; [1]): 5.66% and 12.56%
- Population Tubulin-Different-Phenotype (%) (U2OS; [1]): 0.58% and 2.82%
- Total Cell Count (U2OS; [1]): 371 and 207
- Population Apoptotic (%) (U2OS; [2]): 25% and 60%
- Population Fragmented Nuclei (%) (U2OS; [2]): 1.57% and 2.75%
- Population Healthy Nuclei (%) (U2OS; [2]): 90.03% and 86.26%
- Population Hoechst High Intensity Objects (%) (U2OS; [2]): 0%
- Population Membrane Permeable-Phenotype (%) (U2OS; [2]): 2.62% and 4.46%
- Population Mitochondria Different-Phenotype (%) (U2OS; [2]): 0.29% and 5.73%
- Population Mitotic Cells (%) (U2OS; [2]): 75% and 40%
- Population Normal (%) (U2OS; [2]): 100%
- Population Pyknosed Nuclei (%) (U2OS; [2]): 8.4% and 10.99%
- Population Tubulin-Different-Phenotype (%) (U2OS; [2]): 1.17% and 1.27%
- Total Cell Count (U2OS; [2]): 381 and 182
- Population Apoptotic (%) (U2OS; [3]): 38.46% and 27.27%
- Population Fragmented Nuclei (%) (U2OS; [3]): 0.79% and 0.38%
- Population Healthy Nuclei (%) (U2OS; [3]): 94.08% and 86.92%
- Population Hoechst High Intensity Objects (%) (U2OS; [3]): 0%
- Population Membrane Permeable-Phenotype (%) (U2OS; [3]): 0.42% and 3.98%
- Population Mitochondria Different-Phenotype (%) (U2OS; [3]): 0.21% and 3.98%
